pIC50: −log10 of the molar value. Active and inactive are the calls of the source. The calls are words filed in the database; no cut-off is given here.

For orientation: inhibition means the change of the read-out against control, counted positive when it falls. The pIC50 is −log10 of the IC50, conventionally taken in molar units. Low values mean a high IC50, high ones a low IC50.

In assay [1] the test system is Monocyte. Nature of the assay: Antiinflammatory activity in human monocytes assessed as inhibition of LPS-induced COX1 expression at 100 uM after 24 hrs using rabbit polyclonal antibody IgG by Western blot analysis. Format: functional, cell-based. Put shortly: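 Isolated human monocytes (3 × 10⁶ cells/ml) incubated with LPS, vehicle or test agent; lysates immunoblotted with a specific anti-COX-1 antibody to assess COX-1-like immunoreactivity.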
For orientation: A western blot detects proteins with antibodies after separation by electrophoresis.

Assay [2] has as its system Monocyte. Nature of the assay: Antiinflammatory activity in human monocytes assessed as inhibition of LPS-induced COX2 expression at 100 uM after 20 hrs using rabbit polyclonal antibody IgG by Western blot analysis. It counts as functional, cell-based. Summed up:
(§1)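 Isolated human monocytes (3 × 10⁶ cells/ml) treated 20 h with test agent or vehicle in the presence of LPS; unstimulated cells as control. Cells lysed; equal protein loads run on SDS-polyacrylamide gel and immunoblotted with rabbit polyclonal antibody to a human COX-2-specific sequence (band ~72 kDa); beta-actin as loading control. Three experiments; dose-response series used for IC50.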

The target of assay [3] is T1, Prostaglandin G/H synthase 1 (Ovis aries) (UniProt P05979).
T1 sequence (whole entry): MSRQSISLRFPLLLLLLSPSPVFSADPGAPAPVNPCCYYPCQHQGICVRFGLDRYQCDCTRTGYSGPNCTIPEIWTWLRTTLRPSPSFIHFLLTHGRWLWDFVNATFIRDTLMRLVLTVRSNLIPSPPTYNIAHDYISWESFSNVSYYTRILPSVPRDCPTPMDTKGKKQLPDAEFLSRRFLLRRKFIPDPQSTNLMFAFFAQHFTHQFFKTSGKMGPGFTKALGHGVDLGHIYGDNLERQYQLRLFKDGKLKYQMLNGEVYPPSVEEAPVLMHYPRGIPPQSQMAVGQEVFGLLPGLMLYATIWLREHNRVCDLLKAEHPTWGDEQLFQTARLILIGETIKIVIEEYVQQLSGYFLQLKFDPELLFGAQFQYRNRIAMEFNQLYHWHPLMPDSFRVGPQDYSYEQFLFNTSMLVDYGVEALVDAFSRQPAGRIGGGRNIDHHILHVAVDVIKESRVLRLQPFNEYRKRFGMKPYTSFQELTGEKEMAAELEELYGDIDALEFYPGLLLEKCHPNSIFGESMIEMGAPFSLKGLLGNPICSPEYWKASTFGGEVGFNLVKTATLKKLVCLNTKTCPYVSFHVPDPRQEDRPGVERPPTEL
Nature of the assay: (§2) Inhibition of ovine COX1 using TMPD as substrate preincubated for 15 mins.

For assay [4], the target named is T2, Prostaglandin G/H synthase 2 (Ovis aries) (UniProt P79208).
T2 sequence (whole entry): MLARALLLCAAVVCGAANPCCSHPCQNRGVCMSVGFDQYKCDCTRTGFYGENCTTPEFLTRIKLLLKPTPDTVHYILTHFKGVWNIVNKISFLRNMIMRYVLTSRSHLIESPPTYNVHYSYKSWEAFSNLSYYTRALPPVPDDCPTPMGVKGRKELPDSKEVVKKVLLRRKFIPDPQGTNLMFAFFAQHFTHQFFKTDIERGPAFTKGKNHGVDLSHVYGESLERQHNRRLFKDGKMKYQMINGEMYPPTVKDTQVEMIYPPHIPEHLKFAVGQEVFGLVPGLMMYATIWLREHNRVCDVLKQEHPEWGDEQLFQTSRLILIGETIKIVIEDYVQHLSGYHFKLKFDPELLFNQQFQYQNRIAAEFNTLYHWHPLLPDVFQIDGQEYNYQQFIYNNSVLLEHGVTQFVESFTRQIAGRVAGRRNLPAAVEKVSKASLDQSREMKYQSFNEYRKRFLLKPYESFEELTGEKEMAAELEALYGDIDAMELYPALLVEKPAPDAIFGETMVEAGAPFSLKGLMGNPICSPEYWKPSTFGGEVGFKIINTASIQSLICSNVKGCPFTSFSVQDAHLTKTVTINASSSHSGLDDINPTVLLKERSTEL
Nature of the assay: Inhibition of ovine COX2 using TMPD as substrate at 300 uM preincubated for 15 mins.

The subject of assay [5] is Raji. Nature of the assay: Inhibition of TPA-induced EBV-early antigen activation in human Raji cells. Format: cell-based. The note with it: human gammaherpesvirus 4, dose or concentration not given here.
In assay [6] the test system is HL-60. The assay can be described thus: Inhibition of superoxide radicals production in human HL60 cells. Format: functional.
For assay [7], the target named is T3, Prostaglandin G/H synthase 2 (Homo sapiens) (UniProt P35354).
T3 sequence (whole entry): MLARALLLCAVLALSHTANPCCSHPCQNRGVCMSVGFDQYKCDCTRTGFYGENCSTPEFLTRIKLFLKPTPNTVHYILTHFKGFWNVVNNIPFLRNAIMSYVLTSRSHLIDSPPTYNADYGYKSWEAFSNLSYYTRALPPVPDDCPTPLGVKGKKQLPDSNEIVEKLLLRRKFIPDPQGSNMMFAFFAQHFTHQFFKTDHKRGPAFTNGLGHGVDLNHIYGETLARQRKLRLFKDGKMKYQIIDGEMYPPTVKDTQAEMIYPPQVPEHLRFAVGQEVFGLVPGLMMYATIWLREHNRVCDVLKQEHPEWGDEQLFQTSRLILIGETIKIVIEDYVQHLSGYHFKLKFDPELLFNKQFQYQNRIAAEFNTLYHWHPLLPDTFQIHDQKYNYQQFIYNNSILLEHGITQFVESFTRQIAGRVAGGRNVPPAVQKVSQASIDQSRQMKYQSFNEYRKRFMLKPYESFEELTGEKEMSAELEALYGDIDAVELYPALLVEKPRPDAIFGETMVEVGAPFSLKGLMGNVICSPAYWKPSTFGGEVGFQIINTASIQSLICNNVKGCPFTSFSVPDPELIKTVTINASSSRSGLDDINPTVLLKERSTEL
Nature of the assay: Inhibition of COX2 promoter activity in human DLD1 cells at 100 uM. Format: cell-based. The note with it: DLD-1.

A short description of assay [8]: Antiinflammatory activity in human monocytes assessed as inhibition of LPS-induced COX2 expression assessed per ug of protein at 100 uM after 20 hrs using rabbit polyclonal antibody IgG by SDS-PAGE analysis (reference value: 1.53 +/- 0.3 ng/ug). It counts as functional, Monocyte. Put shortly: as §1
Assay [9] relates to Monocyte. Nature of the assay: Antiinflammatory activity in human monocytes assessed as inhibition of LPS-induced COX2 expression at 5 uM after 20 hrs using rabbit polyclonal antibody IgG by SDS-PAGE analysis. It counts as functional, cell-based. Summed up:
as §1

The subject of assay [10] is Monocyte. The assay can be described thus: Antiinflammatory activity in human monocytes assessed as inhibition of LPS-induced COX2 expression at 100 uM after 20 hrs using rabbit polyclonal antibody IgG by SDS-PAGE analysis. It counts as functional, cell-based. Summed up:
as §1

Assay [11] is described as follows: Antiinflammatory activity in human monocytes assessed as inhibition of LPS-induced COX2 expression at 25 uM after 20 hrs using rabbit polyclonal antibody IgG by Western blot analysis. Format: functional. The following applies: Monocyte. Summed up:
as §1

In assay [12] the target is T4, Prostaglandin G/H synthase 1 (Ovis aries, UniProt P05979).
T4 sequence (P05979 whole entry): T1 sequence (whole entry)
The description is as §2.

The subject of assay [13] is Monocyte. The assay can be described thus: Antiinflammatory activity in human monocytes assessed as inhibition of LPS-induced COX2 expression after 20 hrs using rabbit polyclonal antibody IgG by Western blot analysis. Format: functional, cell-based. Put shortly: as §1
A short description of assay [14]: Antiinflammatory activity in human monocytes assessed as inhibition of LPS-induced COX2 expression at 10 uM after 20 hrs using rabbit polyclonal antibody IgG by Western blot analysis. It counts as functional. The following applies: Monocyte. Put shortly:
as §1

With `CC(C)=CCC/C(C)=C/COc1ccc(/C=C/C(=O)O)cc1C`, the inhibition result in [1], in [2], in assay [3] and in assay [4] was “inactive” in each case.
`CC(C)=CCOc1ccc(/C=C/C(=O)O)cc1C`: the inhibition result in [1], in [2], in assay [3] and in [4] was “inactive” each time.
Take `COC(=O)/C=C/c1ccc(OC/C=C(\C)CCC=C(C)C)c(OC)c1`: the inhibition in assay [5] was 81%; in assay [7], 50%. Moreover, the “inhibition (INH)” value in assay [6] amounted to 35%.
`CC(C)=CCOc1ccc(/C=C/C(=O)O)cc1Cl`: the inhibition entry in assay [1], in assay [2], in [3] and in [4] was “inactive” throughout.
`CCOC(=O)/C=C/c1ccc(OC/C=C(\C)CCC=C(C)C)c(OC)c1` registered an inhibition in [5] of 78%. For the same compound, the “inhibition (INH)” value in [6] is 45%.
`COc1cc(/C=C/C(=O)O)ccc1OCC=C(C)C` [BOROPINIC ACID]: the Activity in [8] was found to be 1.78 ng/µg. Further, the inhibition result in assay [3] and in assay [4] was “inactive” each time.
As for `CC(C)=CCC/C(C)=C/COc1ccc(/C=C/C(=O)O)cc1Cl`, the inhibition result in assay [1], in [2], in assay [3] and in assay [4] was “inactive” each time.
Take `C[C@@H]1C[C@H]2[C@@H]3CCC4=CC(=O)C=C[C@]4(C)[C@@]3(F)[C@@H](O)C[C@]2(C)[C@@]1(O)C(=O)CO`: the inhibition result in [9] was “Active”.
As to `CC(C)=CCC/C(C)=C/COc1ccc(/C=C/C(=O)O)cc1`, the Activity in assay [8] turned out to be 1.7 ng/µg. Also, the inhibition result in [3] and in assay [4] was “inactive” each time.
In the case of `CC(C)=CCOc1ccc(/C=C/C(=O)O)cc1`, the inhibition result in assay [10] is “Active”. The inhibition at 25 µM in assay [11] was determined as 13%. For the same compound, the pIC50 in [12] was 4.45. Moreover, the inhibition was 74% in assay [4] and “Dose-dependent effect” in assay [13].
On to `COc1cc(/C=C/C(=O)O)ccc1OC/C=C(\C)CCC=C(C)C`, for which the inhibition result in assay [10] is “Active”. Also, in [14], the inhibition at 10 µM came to 20%. In addition, the pIC50 in [12] is 4.27. In addition, the inhibition in [4] was 97.5%; in assay [13], “Dose-dependent effect”.

For the origin of these results see ChEMBL document CHEMBL1833952, “Inhibition of COX-1 activity and COX-2 expression by 3-(4'-geranyloxy-3'-methoxyphenyl)-2-trans propenoic acid and its semi-synthetic derivatives” (Bioorg Med Chem Lett, 2011).
